Marks after values point to notes of the source that are not given here.
Legend:
[1] = Plasma pharmacokinetics of resminostat in patients; assay type: in vivo, human; details: for half-life / AUC / AUC(0-inf) / Tmax / Cmax: human, plasma
How it was run: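 Oral capsules (100–800 mg) were taken once daily within 30 min after a light meal with 240 ml water, with a 1 h post-dose fast on PK days. Day 1 blood was drawn pre-dose to 24 h (15 min–10 h series plus 24 h); days 5 and 47, pre-dose to 8 h. Samples (2 ml EDTA) were kept on ice, spun 10 min at 2700 × g at 4°C, and plasma stored at −80°C. Analysis used validated HPLC-MS/MS and non-compartmental (extravascular) analysis, with AUC0-∞, Cmax and t½ log-transformed.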

HDAC enzyme = test: Cellular HDAC enzyme activity assay in patient blood cells; assay type: in vivo, human; details: plasma concentration, 2 hour post-dose on day 1, all dose levels, Hill model
How it was run: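 Whole citrate blood (1 ml) was incubated 2 h at 37°C with fluorogenic substrate Boc-K(Ac)-AMC, then erythrocytes were lysed and cells stored at −80°C. Developer reagent lysed cells and released fluorescence from the deacetylated substrate, read by fluorimetry. Untreated control was set as 100% activity and 10 μM trichostatin A as 100% inhibition. Sampling: C1D1 pre-dose, 2, 5, 8, 24 h; C1D5; C4D5.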

advanced solid tumors = test: Tumor response by RECIST 1.0; assay type: in vivo, human
How it was run: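 Patients with at least one RECIST-measurable lesion and progressive disease at entry had CT and/or MRI every 8 weeks for up to 6 months of treatment, then every 12 weeks. Response was scored by RECIST 1.0. Dosing was oral once daily on days 1–5 every 14 days, 100–800 mg.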

multiple myeloma cells = details: cited from earlier work
[2] = test system: relapsed/refractory Hodgkin lymphoma; details: cited from earlier work

For CN(C)Cc1ccc(S(=O)(=O)n2ccc(/C=C/C(=O)NO)c2)cc1 [resminostat], the “Change in AUC and Cmax between treatment days 1 and 5” value ([1]; all studied dose levels) was “no significant change”, the “Time at which peak plasma concentration Cmax was attained, median value” ([1]; day 1, single dosing, all doses) was 2 h and the Clearance ([1]; day 1, single oral administration, 100 mg, N=3, geometric mean (68% range), free-base) was 80900 (51600, 127000) mL/h. For the same compound, the Clearance ([1]; day 1, single oral administration, 200 mg, N=3, geometric mean (68% range), free-base) was 53800 (45000, 64300) mL/h, the Clearance ([1]; day 1, single oral administration, 400 mg, N=3, geometric mean (68% range), free-base) was 52500 (50600, 54400) mL/h and the Clearance ([1]; day 1, single oral administration, 600 mg, N=3, geometric mean (68% range), free-base) was 41400 (32200, 53300) mL/h. The Clearance ([1]; day 1, single oral administration, 800 mg, N=7, geometric mean (68% range), free-base) was 37700 (29500, 48200) mL/h, the Clearance ([1]; day 5, multiple oral administration, 100 mg, N=3, geometric mean (68% range), free-base) was 75100 (51000, 110000) mL/h and the Clearance ([1]; day 5, multiple oral administration, 200 mg, N=3, geometric mean (68% range), free-base) was 59500 (45500, 77800) mL/h. The Clearance ([1]; day 5, multiple oral administration, 400 mg, N=3, geometric mean (68% range), free-base) was 49300 (39900, 61000) mL/h, the Clearance ([1]; day 5, multiple oral administration, 600 mg, n = 2, geometric mean (68% range), free-base) was 31100 (27100, 35600)^b mL/h and the Clearance ([1]; day 5, multiple oral administration, 800 mg, N=6, geometric mean (68% range), free-base) was 41200 (29900, 56800) mL/h. It also gave a half-life ([1]; oral, Terminal plasma elimination half-life, range, day 1, all doses) of 2.35 to 4.41 h, an AUC ([1]; po, 100 mg) of 1330 ng·h/mL and an AUC(0-inf) ([1]; po, 100 mg) of 1240 ng·h/mL. For the same compound, the Tmax ([1]; po, 100 mg) was 2 h, the Cmax ([1]; po, 100 mg, day 1, single oral administration, 100 mg, N=3, geometric mean (68% range), free-base) was 487 ng/mL and the Cmax ([1]; po, 100 mg, day 5, multiple oral administration, 100 mg, N=3, geometric mean (68% range), free-base) was 373 ng/mL. The half-life ([1]; po, 100 mg, Half-life, day 1, single oral administration, 100 mg, N=3, geometric mean (68% range), free-base) was 3.77 h, the AUC ([1]; po, 200 mg) was 3360 ng·h/mL and the AUC(0-inf) ([1]; po, 200 mg) was 3720 ng·h/mL. The Tmax ([1]; po, 200 mg) was 2 h, the Cmax ([1]; po, 200 mg, day 1, single oral administration, 200 mg, N=3, geometric mean (68% range), free-base) was 1470 ng/mL and the Cmax ([1]; po, 200 mg, day 5, multiple oral administration, 200 mg, N=3, geometric mean (68% range), free-base) was 1060 ng/mL. It also gave a half-life ([1]; po, 200 mg, Half-life, day 1, single oral administration, 200 mg, N=3, geometric mean (68% range), free-base) of 3.12 h, an AUC ([1]; po, 400 mg) of 8110 ng·h/mL and an AUC(0-inf) ([1]; po, 400 mg) of 7630 ng·h/mL. The Tmax ([1]; po, 400 mg) was 2.5 h, the Cmax ([1]; po, 400 mg, day 1, single oral administration, 400 mg, N=3, geometric mean (68% range), free-base) was 2160 ng/mL and the Cmax ([1]; po, 400 mg, day 5, multiple oral administration, 400 mg, N=3, geometric mean (68% range), free-base) was 2270 ng/mL. For the same compound, the half-life ([1]; po, 400 mg, Half-life, day 1, single oral administration, 400 mg, N=3, geometric mean (68% range), free-base) was 3.44 h, the AUC ([1]; po, 600 mg) was 19300 ng·h/mL and the AUC(0-inf) ([1]; po, 600 mg) was 14500 ng·h/mL. It also gave a Tmax ([1]; po, 600 mg) of 2.5 h, a Cmax ([1]; po, 600 mg, day 1, single oral administration, 600 mg, N=3, geometric mean (68% range), free-base) of 4100 ng/mL and a Cmax ([1]; po, 600 mg, day 5, multiple oral administration, 600 mg, N=3, geometric mean (68% range), free-base) of 3000 ng/mL. The half-life ([1]; po, 600 mg, Half-life, day 1, single oral administration, 600 mg, N=3, geometric mean (68% range), free-base) was 2.84 h, the AUC ([1]; po, 800 mg) was 19400 ng·h/mL and the AUC(0-inf) ([1]; po, 800 mg) was 21200 ng·h/mL. For the same compound, the Tmax ([1]; po, 800 mg) was 1.75 h, the Cmax ([1]; po, 800 mg, day 1, single oral administration, 800 mg, N=7, geometric mean (68% range), free-base) was 4970 ng/mL and the Cmax ([1]; po, 800 mg, day 5, multiple oral administration, 800 mg, N=6, geometric mean (68% range), free-base) was 4510 ng/mL. The half-life ([1]; po, 800 mg, Half-life, day 1, single oral administration, 800 mg, N=7, geometric mean (68% range), free-base) was 2.81 h, the “Oral bioavailability (judged from plasma exposure)” value ([1]; patients, oral capsules) was “good oral bioavailability” and the “Resminostat concentration at 50% of HDAC enzyme inhibition” value (HDAC enzyme) was 306 ng/mL. The “Patients who achieved SD” value (advanced solid tumors; 600 mg dose group) was “Three of 3”, the “Patients with stable disease (SD) lasting >8 weeks” value (advanced solid tumors; all dose levels, 95% CI: 34–80) was 58% and the “Reduction in the sum of the longest diameters of tumor target lesions” value (advanced solid tumors; one patient with metastatic thymoma) was 27%. For the same compound, the “Time on study with SD” value (advanced solid tumors; patient with liposarcoma, 31 cycles) was 14.2 months, the “Apoptosis signalling (Bim, Bax, Caspases 3, 8 and 9 up; Bcl-xL down)” value (multiple myeloma cells) was “pro-apoptotic signals were seen” and the “Objective response rate (Cheson criteria, independent central review, interim analysis)” value ([2]; 11 of 33 evaluable patients) was 33%. For the same compound, the Clinical benefit rate ([2]; 18 of 33 patients) was 55%.

— paper PMC3790647 (Clinical cancer research : an official journal of the …, 2013)
